Hits are enriched below; roughly 5% of the tested compounds scored in any of these assays.
Beta cell apopt – inhibitors of cytokine-induced beta cell apoptosis, primary screen, luminescence; AID 435005, 2010; protection from apoptosis, % (concentration not given with the values); hit rate 0.8% among 300,000; INS-1E cytokine-induced death, ATP luminescence, 48 h; percent of positive-control rescue, neutral wells zero;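 active = Every replicate reaches about 75%, or at least half do and their mean reaches it too, limit read from the data; inconclusive = At least half of replicates reach the limit but their mean does not; inactive = Under half of replicates reach the limit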;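 also: 0% = cytokine-treated negative control wells and 100% = positive control rescue; higher means more ATP so stronger rescue from cytokine killing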
CHOP UPR activ – activators of apoptotic CHOP UPR arm, primary screen, cell-based, CHO-CHOP luciferase reporter, luminescence, uHTS; UPR activation; percent of tunicamycin response over DMSO baseline; AID 449763, 2010; activation, % at 10 µM; hit rate 0.34% among 330,000;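 active = at 10 µM dose, activation of 40% or more, normalized to positive control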;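 also: 100% = tunicamycin at 10 µg/mL and 0% = DMSO alone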
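Test system: CHO-CHOP cells, stable luciferase reporter of PERK-eIF2a-CHOP signalling | Quantity: 500 CHO-CHOP cells per well | Buffer or medium: F12 plus 10% serum | Compound dosing: 10 µM single point, 0.5% DMSO | Schedule: 6 h compound treatment, 37 °C | Signal: Luciferase luminescence | Control set: Tunicamycin high control, DMSO low control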
XBP1 UPR activ – activators of adaptive XBP1 UPR arm, primary screen, cell-based, CHO-XBP1 luciferase reporter, luminescence, uHTS. IRE1-XBP1 UPR activation; percent of tunicamycin response, DMSO as zero. activation, % at 20 µM. hit rate 0.33% among 330,000. AID 463104, 2010;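 active = versus positive control, 20 µM dose yields 30% or more activation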;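 also: 100% = tunicamycin at 10 µg/mL and 0% = DMSO only wells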
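Assay system: IRE1-XBP1 luciferase reporter CHO line. Input: 1000 cells/well. Buffer or medium: F12 with 10% serum. Doses: 20 µM, 1% DMSO. Times: overnight seeding at 37 °C, 6 h compound treatment at 37 °C. Technique: Steady-Glo luciferase glow luminescence, 10 min after reagent addition.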
T cruzi inh – inhibitors of intracellular T. cruzi growth, primary screen, luminescence, NIH3T3 host cells. hit rate 1.4% among 300,000. inhibition, % (concentration not given with the values). T. cruzi beta-gal in NIH3T3, 90 h;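 active = mean inhibition across valid replicates above about 55%, limit read from the data; inconclusive = mean below that limit but half or more replicates reach it; inactive = mean below it, under half of replicates reach it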;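 also: signal also drops with host cell toxicity which is not excluded here; 0% = plate median of DMSO wells and 100% = zero luminescence signal; higher percent means less beta-gal luminescence so fewer parasites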
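compound dosing = single 50 nL compound addition per well in DMSO | material = NIH/3T3 host cells with β-galactosidase reporter T. cruzi | input = 5,000 host fibroblasts per well | timing = ≥90 h infection period, 3 h prior cell attachment | read-out basis = percent inhibition of parasite-derived β-gal signal | detection = GalScreen β-gal luminescence, detergent lysis, 60 min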
Mdm2-MdmX inh – inhibitors of human Mdm2-MdmX association, primary screen, cell-based, luminescence, split luciferase, SaOS-2, uHTS; Protein Mdm4 (Homo sapiens) + E3 ubiquitin-protein ligase Mdm2 (Homo sapiens), …; SaOS-2 split-luciferase Mdm2/MdmX complementation; inhibition, % at 8 µM; hit rate 3% among 330,000; AID 485346, 2010;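 active = inhibition of at least 50% at 8 µM in the primary screen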
CSC inhib – cancer stem cell viability inhibitors, primary screen, luminescence | cancer stem cell-like cells viability | inhibition, % at 7.5 µM | hit rate 1.1% among 300,000; in the data active = inhibition above about 75%; inconclusive = no clear call, values can overlap the other calls; tested in HMLE shEcad cells
The depositor's hits bear a star; u = inconclusive; x = not tested or not shown.

SMILES | Beta cell apopt | CHOP UPR activ | XBP1 UPR activ | T cruzi inh | Mdm2-MdmX inh | CSC inhib
CS(=O)(=O)N1CCc2cc(-c3csc(NC(=O)Cc4cccs4)n3)ccc21 | 19.7 | 1.9 | 7.0 | 60.3* | -0.7 | 45.5
COc1ccc(/C=C2\SC(=S)N(CCC(=O)N(CCO)Cc3ccccc3)C2=O)cc1OC | -15.1 | 1.1 | -3.9 | 64.5* | 44.1 | 6.3
CC(C)(C)CN1CCC(Oc2cccc(C(=O)N3CCC[C@H]3CO)c2)CC1 | -1.8 | 0.0 | -3.4 | -3.1 | 1.7 | -11.0
O=C(Nc1cccc(-c2cn3cccnc3n2)c1)c1ccc(Br)o1 | 1.5 | 1.6 | 3.7 | 71.4* | -4.1 | x
OCCNc1nc(-c2ccccc2)c2cc(Br)ccc2n1 | 9.2 | -0.4 | -0.4 | 3.7 | 22.2 | 1.5
CN(C)CCCN(C(=O)c1ccc2c(c1)OCCO2)c1nc2cc3c(cc2s1)OCO3 | -13.2 | 1.6 | -0.2 | 36.2 | 35.3 | -6.7
CCOc1ccc(-n2c(C)cc(/C=N/N(C)C)c2C)cc1 | 2.4 | -1.3 | -1.5 | 56.1* | 24.9 | -2.7
C=CCc1cc(Cl)ccc1OCCn1ccnc1 | -3.4 | -3.3 | 0.9 | 21.9 | 5.0 | 8.7
O=C(C1CCC(=O)N(C2CC2)C1)N1CCC(Oc2cccc(C(F)(F)F)c2)CC1 (centres undefined) | x | 3.8 | 0.1 | -2.7 | 19.6 | x
O=C(CCc1ccc(Oc2cc([N+](=O)[O-])cc([N+](=O)[O-])c2)cc1)NC1CCCC1 | 7.2 | -0.5 | -0.1 | 62.7* | 22.4 | -5.0
N#C/C(=C/c1ccc(-c2ccccc2)o1)c1nc(-c2cccs2)cs1 | -2.8 | x | x | x | x | 11.3
Cc1snc(S(=O)(=O)/C(C#N)=N/Nc2ccc(C(F)(F)F)cc2)c1C#N | -1.7 | -2.5 | 4.1 | -7.4 | 10.7 | 89.0*
Cc1ccccc1COC(=O)c1cc([N+](=O)[O-])ccc1N1CCOCC1 | -2.2 | -1.0 | -1.6 | 26.4 | 32.6 | -3.8
Cc1ccc(OCC(=O)Nc2ccc(S(=O)(=O)N3CCOCC3)cc2)c(C)c1 | x | 1.1 | -0.2 | -18.8 | 16.6 | x
O=C(Nc1cccc(NC(=O)c2cccs2)c1)c1cccnc1 | -5.9 | 0.3 | -1.7 | -11.2 | 8.2 | x
O=C(NCc1ccc(Cl)cc1)c1ccc(NC(=O)C2CCCO2)cc1 (centres undefined) | 2.0 | -0.6 | -3.7 | -6.7 | -25.7 | 0.6
O=C(c1cccs1)N1N=C(c2ccccc2)CC1c1ccccc1O (centres undefined) | 6.1 | 3.5 | 2.1 | 57.5* | -1.9 | 4.4
CCCNC(=O)c1c(N)n(-c2cccc(OC)c2)c2nc3ccccc3nc12 | 103.6* | -0.4 | 0.4 | 10.1 | 26.7 | 29.3
Cc1ccc(C(C(=O)NCCc2ccccc2)N(C(=O)c2csnn2)C2CC2)cc1 (centres undefined) | 5.3 | -0.9 | 2.4 | 4.4 | 8.9 | 7.4
CCOCCCN(C)C1CCN(C(=O)c2oc3ccccc3c2NC(=O)c2ccc([N+](=O)[O-])cc2)CC1 | 1.1 | 1.1 | -1.8 | -12.5 | 15.2 | -11.6
Cc1ccccc1NC(=O)CSc1ccc(-c2ccccn2)nn1 | -3.6 | 1.5 | -0.3 | 5.5 | 0.8 | 4.0
c1ccc(Nc2cccc3ccccc23)cc1 | x | 2.3 | 2.8 | x | 23.4 | x
Cc1ccc(C2C(/C=C3/SC(=S)NC3=O)=C(c3cccs3)Oc3ccccc32)cc1 (centres undefined) | 17.6 | 3.2 | 1.6 | -11.5 | 42.9 | 108.4*
CCC(C)NS(=O)(=O)c1ccc(S(=O)(=O)N(CCc2ccc(OC)c(OC)c2)Cc2cccs2)cc1 (centres undefined) | 51.9 | 1.2 | 1.1 | 57.2* | 29.7 | 19.1
CC1Sc2ccc(S(=O)(=O)CCC(=O)Nc3ccc(C(C)C)cc3)cc2NC1=O (centres undefined) | -2.4 | 4.2 | -3.8 | 14.0 | -9.6 | -13.0
SMILES | Beta cell apopt | CHOP UPR activ | XBP1 UPR activ | T cruzi inh | Mdm2-MdmX inh | CSC inhib
COc1ccc(F)cc1C(=O)C1CCCN(Cc2cnc(N3CCCC3)s2)C1 (centres undefined) | 0.5 | 1.2 | -1.5 | 56.6* | -14.5 | -11.5
Cc1cc(C)n2nc(CCCO)nc2n1 | -4.0 | 0.0 | -3.2 | -14.2 | 19.9 | -10.0
Oc1ccc(-c2nccc(-c3ccc(Cl)cc3)n2)cc1 | x | 3.7 | 1.8 | 39.4 | -60.2 | -8.4
O=C(Nc1cccc(-c2cn3cccnc3n2)c1)c1ccco1 | 2.3 | -0.5 | -0.8 | 68.0* | -26.1 | -10.7
COc1ccc(C)cc1NC(=O)CCNC(=O)Cn1cnc2ccccc2c1=O | 3.2 | 0.3 | 2.2 | -8.0 | -10.9 | 29.2
Oc1cccc(Nc2nc(O)c(/C=C3\C=Nc4ccccc43)s2)c1 | 8.8 | 0.6 | 2.5 | x | -34.9 | 54.2
Cc1ccc(Cn2ccsc2=NC(=O)COC(=O)c2ccc(NC(=O)CC#N)cc2)cc1 | -0.8 | 1.2 | -3.5 | 8.6 | 14.8 | x
O=C(Nc1ccc(S(=O)(=O)NC2=NCCCCC2)cc1)c1ccc([N+](=O)[O-])s1 | 53.8 | 3.8 | 0.8 | 64.9* | 28.5 | 54.9
CC(C(=O)Nc1ccc(OCc2ccccc2)cc1)N1CCCC1 (centres undefined) | -6.4 | 0.8 | 0.6 | 2.4 | -2.7 | -4.9
CNC(=O)COC(=O)c1cc(NC(=O)c2ccco2)c(OC)c(OC)c1 | -0.6 | -0.4 | 3.0 | -2.5 | 3.9 | x
Cc1ccc(C)c(C(=O)COC(=O)c2cc([N+](=O)[O-])ccc2N2CCOCC2)c1 | x | 1.8 | 1.7 | 14.5 | 3.3 | -2.2
N#CC1(NC(=O)COC(=O)c2cc(O)c3ccccc3c2O)CCCCC1 | -2.1 | 3.1 | -1.8 | 3.7 | 30.5 | 89.5*
O=C(N=C1N=C2C=CC(Br)=CN2Cc2ccccc21)c1ccc([N+](=O)[O-])cc1[N+](=O)[O-] | -0.8 | 5.9 | -0.5 | 56.6* | -102.9 | -0.1
Cc1ccc(NC(=O)c2cc(-c3cccc(O)c3)on2)cc1C | 1.8 | 2.8 | 5.8 | 14.2 | -117.5 | 80.4*
S=C(c1cn(CCOc2cccc3ccccc23)c2ccccc12)N1CCCC1 | 105.2* | 4.9 | 1.8 | 40.4 | -1.8 | 4.4
COc1ccc(Cc2noc(CN3CCCN(Cc4ccc(F)cc4)CC3)n2)cc1OC | -1.7 | -0.9 | 1.2 | 78.4* | 8.1 | -7.8
Cc1cc(/C=N/NC(=O)c2cc3ccccc3o2)c(C)n1C | 4.4 | 3.4 | -3.6 | -12.9 | 27.5 | -3.6
Cc1csc(NC(=O)c2ccc(Cl)cc2[N+](=O)[O-])n1 | -2.3 | 4.1 | -1.8 | 47.0 | -61.9 | 3.4
O=S1(=O)C=CC(Nc2ccccc2)C1 (centres undefined) | -3.0 | -0.6 | 0.8 | -4.0 | -25.0 | 7.5
Cc1ccc(S(=O)(=O)Nc2ccc(N3CCOCC3)cc2)cc1C | 0.3 | 2.8 | -6.1 | 4.6 | 23.8 | -9.0
CCOc1cc(CNc2ccc(N3CCCCC3)cc2)cc(Br)c1OCC(=O)NC(C)(C)C | x | 2.4 | -2.9 | 57.7* | -12.0 | 44.9

From PubChem BioAssay
